# How the values were obtained:
# Enterobacter cloacae = assay: Antibacterial activity against Enterobacter cloacae MA2646; format: functional
# Escherichia coli [1] = assay: Antibacterial activity against Escherichia coli H560; format: functional
# Outline: (§1)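 Minimum inhibitory concentration measured by standard microtitration, run as part of a panel of 11 bacterial organisms.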
# Escherichia coli [2] = assay: Antibacterial activity against Escherichia coli Vogel; format: functional; outline: as §1
# DNA gyrase = DNA gyrase (Escherichia coli, UniProt P0AES4+P0AES6); assay: 50% inhibitory concentration against DNA-gyrase; format: protein-complex assay
# Klebsiella pneumoniae = assay: Antibacterial activity against Klebsiella pneumoniae MGH-2; format: functional; outline: as §1
# Escherichia coli [3] = assay: Median protective dose against Escherichia coli, determined in acute, lethal systemic infection in female charles river CD-1 mice (po); format: functional; conditions: Escherichia coli, po; read-out: PD50
# Outline: (§2)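 Female Charles River CD-1 mice (18-22 g) were challenged intraperitoneally with about 100 median lethal doses in 0.5 mL 5% hog gastric mucin. Single compound doses in a twofold rising series were given in 0.5 mL at the time of challenge: sc as aqueous solution, po by gavage in 5% gum acacia. Groups of eight mice were used per dose. PD50 was estimated from survival percentages by log probit.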
# Escherichia coli [4] = assay: Median protective dose against Escherichia coli, determined in acute, lethal systemic infection in female charles river CD-1 mice (sc); format: functional; conditions: read-out: PD50; outline: as §2
# Providencia rettgeri = assay: Antibacterial activity against Providencia rettgeri M1771; format: functional; outline: as §1
# Pseudomonas aeruginosa = assay: Antibacterial activity against Pseudomonas aeruginosa UI-18; format: functional; outline: as §1
# Staphylococcus aureus [5] = assay: Antibacterial activity against Staphylococcus aureus UC76; format: functional; outline: as §1
# Staphylococcus aureus [6] = assay: Antibacterial activity against Staphylococcus aureus H-228; format: functional; outline: as §1
# Streptococcus pneumoniae = assay: Antibacterial activity against Streptococcus pneumoniae SV-1; format: functional; outline: as §1
# Streptococcus pyogenes = assay: Antibacterial activity against Streptococcus pyogenes C203; format: functional; outline: as §1
# Enterococcus faecalis = assay: Antibacterial activity against Streptococcus faecalis MGH-2; format: functional; outline: as §1
Compound,MIC (Enterobacter cloacae) [µg/mL],MIC (Escherichia coli [1]) [µg/mL],MIC (Escherichia coli [2]) [µg/mL],IC50 (DNA gyrase) [µM],MIC (Klebsiella pneumoniae) [µg/mL],ED50 (Escherichia coli [3]) [mg/kg],ED50 (Escherichia coli [4]) [mg/kg],MIC (Providencia rettgeri) [µg/mL],MIC (Pseudomonas aeruginosa) [µg/mL],MIC (Staphylococcus aureus [5]) [µg/mL],MIC (Staphylococcus aureus [6]) [µg/mL],MIC (Streptococcus pneumoniae) [µg/mL],MIC (Streptococcus pyogenes) [µg/mL],MIC (Enterococcus faecalis) [µg/mL]
CCNCC1CCN(c2c(F)cc3c(=O)c(C(=O)O)cn(C4CC4)c3c2F)C1 (centres undefined) [PD-117558],0.2,0.025,0.05,3.58,0.1,4.2,1,0.2,0.4,0.006,0.05,0.025,0.025,0.025
CCNCC1CCN(c2c(F)c(NC)c3c(=O)c(C(=O)O)cn(C4CC4)c3c2F)C1 (centres undefined),0.4,0.05,0.2,32.8,0.4,11,5,1.6,3.1,0.025,0.025,0.025,0.1,0.1
CN1CCN(c2c(F)c(N(C)C)c3c(=O)c(C(=O)O)cn(C4CC4)c3c2F)CC1,> 25,> 25,> 25,> 492,> 25,–,–,> 25,> 25,> 25,> 25,> 25,> 25,> 25
NCC1CCN(c2c(F)c(N)c3c(=O)c(C(=O)O)cn(C4CC4)c3c2F)C1 (centres undefined),0.025,0.003,0.013,7.66,0.025,12,0.8,0.05,0.1,0.003,0.006,0.003,0.003,0.013
O=C(O)c1cn(C2CC2)c2cc(N3CCNCC3)c(F)cc2c1=O [CIPROFLOXACIN],–,0.025,–,–,0.1,1.2,0.3,0.1,0.4,0.2,3.1,1.6,0.8,0.8
CC1COc2c(N3CCN(C)CC3)c(F)cc3c(=O)c(C(=O)O)cn1c23 (centres undefined) [OFLOXACIN],0.1,0.1,0.1,–,0.1,2,0.8,0.1,0.4,0.1,0.4,0.8,0.8,0.8
CNCC1CCN(c2c(F)c(N)c3c(=O)c(C(=O)O)cn(C4CC4)c3c2F)C1 (centres undefined),0.05,0.003,0.025,7.65,0.05,7.5,0.8,0.2,0.4,0.006,0.013,0.003,0.003,0.025
CCNCC1CCN(c2c(F)c(NC(C)=O)c3c(=O)c(C(=O)O)cn(C4CC4)c3c2F)C1 (centres undefined),> 25,12.5,> 25,> 223,> 25,–,–,> 25,> 25,3.1,12.5,6.3,12.5,12.5

# — ChEMBL document CHEMBL1124255, “7-substituted 5-amino-1-cyclopropyl-6,8-difluoro-1,4-dihydro-4-oxo-3- quinolinecarboxylic acids: synthesis and biological activity of a new class of quinolone antibacterials” (J Med Chem, 1988)
